The results in this text go back to PubChem BioAssay AID504383 (The Scripps Research Institute Molecular Screening Center, 2011).

About 1,200 (48%) of roughly 2,500 compounds were called active. The set was probably picked from earlier hits. Some of the results follow. Values without a mark were called inactive.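 How the source made its calls: active means mean activation above the low control average plus 3 SD, as set in the primary screen (cut at about 12% in these data); inactive means the rest.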

This assay has as its target Troponin I, cardiac muscle (Homo sapiens) + Troponin T, cardiac muscle (Homo sapiens) + Troponin C, slow skeletal and cardiac muscles (Homo sapiens) (UniProt P19429+P45379+P63316). The experiment in a line: calcium sensitizers of cardiac thin filaments – biochemical, IANBD-TnC fluorescence, triplicate, confirmation (AID 504383).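 Further: 0% = DMSO at 0.472 mM calcium and 100% = DMSO at 2.9 mM calcium.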 Conditions: IANBD-labeled cardiac RTF, Ca2+ sensitivity fluorescence; at 7.2 µM; stronger effect = higher value; scaled from EC20 to saturating calcium; tested at EC20 calcium, 0.472 mM. The essentials: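 Assay system: labelled regulated thin filament protein complex; schedule: 15 min compound incubation with filaments at 25 °C; benchmarks: low control EC20 calcium, high control EC100 calcium; reagent: Ca2+ 0.472 mM, EC20 level; doses: one dose, 7.2 µM nominal; evaluation: fluorescence gain scaled between EC20 and EC100 calcium controls; signal: filament fluorescence intensity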
As to `CN(C)c1ccc(/C=C/C(=O)c2ccc(O)cc2)cc1`, the activation was 1.84%.

Take `O=C(NCCOc1ccccc1Cl)C(=O)Nc1ccccc1`: the activation was 11.1%. To `CN1CCN(/N=C/c2ccc(OCc3ccccc3)cc2)CC1` belongs 309% (active); to `O=C(CCC1CCCN(C(=O)c2ccncc2)C1)NCc1ccc(F)c(F)c1` (configuration not stated), 3.6%; to `CC(/C=N/Nc1ccc2nncn2n1)=C\c1ccccc1`, 70.4% (active). As for `C=CCN1C=CC(=C/C=C(/C#N)C(=O)OCC)C=C1`, the figure is 4.84%; as for `Cc1[nH]c(=O)c(C#N)c(C)c1Cl`, 9.65%; as for `CCCCCn1nc(-c2ccccc2)c2nc3ccccc3nc21`, 54.7% (active). To `N#CC1=C(N)Oc2cc(O)c(Cl)cc2C1c1ccccc1F` (configuration not stated) belongs 162% (active).

`NC(=O)c1c(NC(=O)c2ccccc2)sc2c1CCN(Cc1ccccc1)C2`: the activation was 105% (active). To `S=C(Nc1cc(Cl)ccc1Oc1ccccc1)N1CCN(c2ccccn2)CC1` belongs 102% (active). To `CCOC(=O)C1=C(C)N=c2s/c(=C/c3ccc(OCC(=O)O)cc3)c(=O)n2C1c1ccc(SC)cc1` (configuration not stated) belongs 5.43%; to `COc1ccc(C(=O)OC/C(O)=C(\C#N)c2nc3ccccc3[nH]2)cc1S(=O)(=O)N1CCOCC1`, -0.63%; to `COc1ccc(C2C(C#N)=C(N)N(c3cccnc3)C3=C2C(=O)CCC3)cc1Cn1cc([N+](=O)[O-])cn1` (configuration not stated), 18.5% (active).

For the compound `COc1ccc(CC(=O)NCc2csc(-c3cccs3)n2)cc1OC`, the activation was 5.67%. To `Cn1nccc1NC(=O)Nc1cccc(Cl)c1Cl` belongs 51.6% (active); to `Cc1cc(Br)ccc1SCC(=O)OCC(=O)Nc1ccccc1C#N`, 9.13%. To `NC(=O)N/N=C/c1ccc(N2CCOCC2)s1` belongs 3.82%; to `COc1ccccc1NC(=O)/C=C/C(=O)O`, 9.02%.

As for `Cc1ccc(/C=C/c2ccc(N(C)C)cc2)[n+](C)c1`, the activation is 9.58%. As for `COC(=O)CSc1nc2c(c(=O)n(C)c(=O)n2C)n1CCCc1ccccc1`, the figure is 147% (active). Take `O=C(c1ccccc1)N1C(=O)C(c2ccccc2)Oc2ccccc21` (configuration not stated): the activation was 1.2%.

As to `COC(=O)CN(c1cc(OC)ccc1OC)S(=O)(=O)c1ccc(OC)c(OC)c1`, the activation was 14.6% (active). As for `N#CCC(=O)N/N=C/c1ccc(N2N=C(c3ccccc3)CC2c2ccccc2)cc1` (configuration not stated), the activation is 8.4%. As for `C=CCN1C(=O)c2ccccc2NC1c1cc(Br)cs1` (configuration not stated), the figure is 53.6% (active).

As to `CCCN1C(=O)/C(=C/C=C2\N(CC)c3ccccc3C2(C)C)SC1=S`, the activation is 3.85%. As for `CC1=NN(c2ccc(Br)cc2)C(=O)/C1=C/c1ccc(-c2ccccc2C(=O)O)o1`, the figure is 10.1%; as for `C=CCNc1nnc(SCC(=O)N2CCCCC2)c2ccccc12`, 15.7% (active). To `CC(=O)OCCn1c2nc(=O)[nH]c(=O)c-2nc2cc(C)c(C)cc21` belongs 1.76%; to `COC(=O)C1CSc2[nH]c(=O)sc2C1c1ccccc1` (configuration not stated), 8.86%; to `Cc1ccc(C(=O)NCC(=O)OCC(=O)c2ccc(Cl)s2)cc1`, 232% (active). As for `O=C(NCCN1CCOCC1)c1ccc(CS(=O)(=O)c2c(Cl)cccc2Cl)o1`, the figure is 7.99%.

With `COc1ccccc1/C=C/C=C1\Oc2c(ccc(O)c2CN(C)C)C1=O`, the activation is 24.3% (active). As for `CN1/C(=C\C(=O)c2ccco2)C(C)(C)c2ccccc21`, the figure is 7.09%. To `CCN(CC)CCN1C(=O)c2cccc3cc(N)cc(c23)C1=O` belongs 128% (active).

As to `CC(CC(=O)N1CCc2ccccc21)n1cccn1` (configuration not stated), the activation was 5.25%.

Take `COc1cc2c(cc1[N+](=O)[O-])-c1ccccc1C2`: the activation was 302% (active). As for `Cc1nnc(N/N=C/c2ccc(O)c([N+](=O)[O-])c2)[nH]c1=O`, the figure is 35.2% (active). As for `CC(=O)N1CCCc2cc(S(=O)(=O)N3CCCC(C(=O)Nc4cccc(C)c4)C3)ccc21` (configuration not stated), the figure is 8.68%; as for `COc1ccc(C2c3ccc(O)cc3Oc3ncn(CCCO)c(=N)c32)cc1OC` (configuration not stated), 6.69%; as for `Cc1ncc(CO)c2cc(-c3nnc(Nc4ccc5c(c4)OCO5)s3)c(=O)oc12`, 70% (active). To `COc1ccc2[nH]c(C)c(CCN(Cc3cccs3)C(=S)Nc3ccc(F)cc3)c2c1` belongs 12.4% (active). On to `C[C@H](CO)NC(=O)[C@@H]1C[C@H]1[C@@H](NP(=O)(c1ccccc1)c1ccccc1)c1ccccc1`, for which the activation was 1.68%. As for `COc1cccc(C2C(C#N)=C(N)Oc3cc(C)oc(=O)c32)c1OC` (configuration not stated), the figure is 23% (active). As for `Cn1c(O)c(/C=N/NC(=O)c2cc3ccccc3cc2O)c2ccccc21`, the activation was 228% (active). To `Cc1nnc(NC(=O)CS(=O)(=O)Cc2ccccc2)s1` belongs 5.16%; to `COC(=O)C/C(O)=C(/N=Nc1cccc(C(F)(F)F)c1)C(=O)OC`, 9.06%; to `COc1cc(OC)c(-c2c3cc(O)c(=O)cc-3oc3cc(O)c(O)cc23)cc1OC`, 19.3% (active). For `CCOC(=O)c1cc2c(=O)n3ccccc3nc2n(CCOC)c1=NC(=O)c1c(-c2c(F)cccc2Cl)noc1C`, the activation was 8.32%. To `O=C(COC(=O)c1ccc(S(=O)(=O)N2CCCC2)cc1)NCc1ccco1` belongs 11.6% (active); to `CC(C)Oc1ccc(/C(O)=C2/C(=O)C(=O)N(CCN3CCNCC3)C2c2cccc([N+](=O)[O-])c2)cc1` (configuration not stated), 6.36%; to `NC(=O)CC(NC(=O)Cc1ccc(Cl)cc1)c1ccc(N2CCN(c3ccccn3)CC2)c([N+](=O)[O-])c1` (configuration not stated), 137% (active).

`CCN1C(=O)c2cccc3c(NC(=O)c4ccc5c(c4)OCCO5)ccc1c23`: the activation was 1730% (active). To `OCCc1c[nH]c2ccccc12` belongs 6.66%; to `COc1ccc(C(=O)c2sc3nc(-c4ccccc4)ccc3c2N)cc1`, 85.5% (active). On to `Cc1ccc(CN2CCN(Cc3ccc(-n4cccn4)cc3C)CC2CCO)cc1` (configuration not stated), for which the activation is 108% (active). As for `COC(=O)CCC(=O)OC1(C)C(=O)C=C2C=C(C3CC3)N(c3cccc(C#N)c3)C=C2C1=O` (configuration not stated), the figure is 0.81%.

On to `CC1(C)NC(=O)N(CCCCOc2ccc(Cl)cc2)C1=O`, for which the activation was 0.92%. To `CC(C)/C=C1\CC/C(=C\c2ccc(N(C)C)cc2)C1=O` belongs 5.2%. As for `CC1CC(C)CN(C(=O)Cn2c(-c3nonc3N)nc3ccccc32)C1` (configuration not stated), the figure is 4.8%; as for `O=C(CSc1nc2ccccc2s1)c1cc2ccccc2o1`, 14.8% (active); as for `CC(=O)N1C(=O)C(=C2C=C(C)OC(C)=C2)c2ccccc21`, 62.7% (active). Regarding `COc1ccc(NC(=O)C2CC2)cc1OC1CCCC1`, the activation is -0.05%. As for `Cc1cc(O)c(CN(C)C)c2c1C(=O)/C(=C/c1ccco1)O2`, the figure is 8.55%. To `Cn1cccc1/C=C1\SC(=S)N(CC(=O)O)C1=O` belongs 14.1% (active); to `CCc1ccc(Nc2n[n+](-c3ccccc3)c(-c3ccc(N(CC)CC)cc3)s2)cc1`, 5.32%; to `COc1ccc(OC)c2[nH]c(=O)c(CCNS(=O)(=O)c3ccc(Cl)cc3)cc12`, 1.64%. For `Cc1ccc(N=C2NC(=O)/C(=C/c3cn(C)c4ccccc34)S2)cc1C`, the activation is 6.33%. To `Cc1ccc(C2C3CN(C(C)C)CC=C3C(C#N)=C(N)C2(C#N)C#N)cc1` (configuration not stated) belongs 9.22%. To `Cc1cccc(NC(=O)CN2C(=O)N/C(=C/c3ccc(C)s3)C2=O)c1` belongs 12.8% (active). To `CN(C)c1ccc(C2C=C(c3ccc(Cl)cc3OC(F)F)Nc3ncnn32)cc1` (configuration not stated) belongs 80% (active); to `COc1cc(/C=C/C(O)=C/C(=O)/C=C/c2ccc(O)cc2)ccc1O`, 8.41%. Consider `CN(C)c1ccc(/C=C(\C#N)C(=O)c2ccccc2)cc1`, for which the activation is 9.54%.

For `COc1ccc(N(C(=O)c2ccc(C)cc2)S(=O)(=O)c2cccs2)cc1`, the activation was 175% (active). As for `CCOC(=O)c1cn(-c2ccc(F)c(F)c2F)c2c(F)c(F)c(F)cc2c1=O`, the figure is 10.3%; as for `CCC(Oc1cc(Cl)ccc1Cl)C(=O)NNC(=O)CCC(=O)O` (configuration not stated), 12.2% (active); as for `O=C(COc1ccc(Cl)cc1[N+](=O)[O-])N1CCCCCC1`, 5.74%.

Turning to `CC[N+](C)(C)c1cccc(O)c1`, the activation was 3.39%.

With `O=C(C[n+]1cccc2ccccc21)c1ccccc1`, the activation is 10.7%. As to `CCN1CCN(Cc2c(O)ccc3c2O/C(=C\C=C\c2ccccc2OC)C3=O)CC1`, the activation was 8.36%.

As to `C=CCNc1oc(COc2ccc(C)cc2)nc1C#N`, the activation was 25.2% (active). Turning to `Cc1sc2nc(COC(=O)c3cccc(S(=O)(=O)N(C)c4ccccc4)c3)[nH]c(=O)c2c1C`, the activation was 2.91%.

Turning to `CCc1cccc2cc3c(N)c(C(=O)Nc4ccc(S(=O)(=O)N5CCCC5)cc4)sc3nc12`, the activation is 24.8% (active).

As for `CCN(CC)CCCNc1ccc2ncn3c4ccc(O)cc4c(=O)c1c23`, the activation is -1.43%. To `O=C(N/N=C/c1cc([N+](=O)[O-])ccc1N1CCNCC1)c1ccc([N+](=O)[O-])cc1` belongs 19% (active); to `CCCCC1=CC2=C(c3ccco3)C(=O)C(C)(OC(=O)c3ccc(OC)cc3)C(=O)C2=CN1CCc1ccccn1` (configuration not stated), 25.8% (active). To `CCN(CC)S(=O)(=O)c1ccc2[nH]c(=O)[nH]c2c1` belongs 15.6% (active); to `Cc1cc(C)c2c(=O)n(-c3ccccc3)[nH]c2n1`, 10.3%.

Turning to `Nc1nc(NCc2ccco2)nc(N2CCCCCC2)c1[N+](=O)[O-]`, the activation was 6.31%. As for `CCN(CC)c1ccc(/C=C2\SC(N)=NC2=O)cc1`, the figure is 108% (active). As for `CCOc1ccc(C(=O)NCC(=O)N2CCC3CCCCC3C2)cc1OCC` (configuration not stated), the figure is 167% (active); as for `CCN(CC)c1ccc(/C=C/C(=O)c2ccc(Br)cc2)cc1`, 11.2%.

As for `COc1ccc(N=Nc2nc3cc(Br)c(Br)cc3n2C)c(OC)c1`, the activation was 2020% (active). To `N=C1/C(=C\c2coc3ccccc3c2=O)C(=O)N=C2SC=CN12` belongs 12.3% (active). To `CCC1(CC)C(=O)Nc2ccccc21` belongs 5.14%; to `CCc1ccccc1NC(=S)NCc1cccn1C`, 9.11%; to `Cc1ccc(N=Nc2c(O)n(CN3CCOCC3)c3ccccc23)cc1`, 35.8% (active).
